This is an account of results in PubChem BioAssay.

SMILES strings stand for the structures. The source made the active and inactive calls.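 The calls were made as follows, unless noted: active = GFP response above 150% of the DMSO level; inconclusive = fewer than 70 events counted for a yeast strain; inactive = the rest.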

Assay [1] can be described thus: hit retest on RPL19A-GFP reporter strain – cell-based, S. cerevisiae, flow cytometry, cherry picks, mother/daughter gates, confirmation (AID 2270;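 active = GFP response below 50% of the DMSO control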). The conditions noted are these: 3 h, at 10 µM, stronger effect = lower value, 100 = same GFP as DMSO wells.
The nature of assay [2]: yeast TOR pathway reporter LAP4-GFP change – cell-based, cherry picks, flow cytometry, mother/daughter gates, confirmation (AID 2271;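 active = GFP response above 150% of the DMSO control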;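 also: ratio of sample to DMSO plate mean so 100% equals DMSO level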). The note with it: S. cerevisiae LAP4-GFP strain, 3 h, at 10 µM, stronger effect = higher value, 100 means same as DMSO control. The procedure, abridged: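 Material – Alexa Fluor 633-labelled Saccharomyces cerevisiae GFP-fusion strain, single-plex · Incubation – compound exposure 3 h at 30 °C, end-over-end rotation · Measured by – GFP by flow cytometry · Measure – median GFP fluorescence as percent of plate-mean DMSO wells · Control set – positive rapamycin (400 ng/mL), negative DMSO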
For orientation: A flow cytometer gives signals particle by particle.

Assay [3] in a line: TOR pathway reporter MEP2-GFP, retest of hits – S. cerevisiae, flow cytometry GFP, cherry picks, confirmation (AID 2272;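 active = GFP response above 150% of the DMSO control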;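 also: ratio of well signal to plate DMSO mean so 100% equals DMSO level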). The conditions noted are these: S. cerevisiae MEP2-GFP strain, 3 h, at 10 µM, stronger effect = higher value.
A short description of assay [4]: yeast AGP1-GFP fluorescence change, single-dose – cell-based, flow cytometry, S. cerevisiae, cherry picks, confirmation (AID 2273).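 Also: median GFP channel fluorescence over the whole cell population gate.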 The conditions noted are these: S. cerevisiae AGP1-GFP strain, 3 h, at 10 µM.
A short description of assay [5]: TOR pathway CIT2 reporter hit retest – S. cerevisiae, GFP fusion, cherry picks, mother/daughter gates, confirmation (AID 2274). The conditions noted are these: S. cerevisiae CIT2-GFP strain, flow cytometry, 3 h, at 10 µM, stronger effect = higher value.
Where [6] appears, read: measured here: daughter cell gate.
Where [7] appears, read: measured here: mother cell gate.
Where [8] appears, read: measured here: daughter cell gate response.
Setting [9] is: measured here: mother cell gate response.

Take `Cc1cc(=O)n2c3c(sc2n1)C(=O)N(Cc1ccccc1)C3=O`: the GFP response vs DMSO is 94.3% (inactive) in assay [1], 94.5% in assay [1] (setting [6]), 94% in assay [1] (setting [7]) and 103% (inactive) in assay [3]. Moreover, the GFP response relative to DMSO was 152% (active) in assay [2], 140% in assay [2] (setting [8]) and 161% in assay [2] (setting [9]). Also, the GFP response, % of DMSO in assay [4] is 105% (inactive); in assay [5], 81% (inactive); in assay [5] (setting [6]) it was 87.3%; in assay [5] (setting [7]), 74.8%.
Take `CCOC(=O)COc1c(Cl)cc(/C=C2\N=C(C)OC2=O)cc1OC`: the GFP response vs DMSO in assay [1] is 105% (inactive); in assay [1] (setting [6]), 105%; in assay [1] (setting [7]), 103%; in assay [3], 104% (inactive). The GFP response relative to DMSO in assay [2] was 109% (inactive); in assay [2] (setting [8]), 108%; in assay [2] (setting [9]) it was 113%. The GFP response, % of DMSO in assay [4] was 98.9% (inactive); in assay [5], 103% (inactive); in assay [5] (setting [6]) it was 105%; in assay [5] (setting [7]), 99.8%.
Turning to `CCn1c(=O)c(C(=O)Nc2nc3ccccc3[nH]2)c(O)c2ccccc21`, the GFP response vs DMSO is 82.3% (inactive) in assay [1], 87.3% in assay [1] (setting [6]), 67% in assay [1] (setting [7]) and 159% (inactive) in assay [3]. The GFP response relative to DMSO in assay [2] is 169% (active); in assay [2] (setting [8]) it was 109%; in assay [2] (setting [9]), 185%. For the same molecule, the GFP response, % of DMSO in assay [4] was 96.2% (inactive); in assay [5] it was 128% (inactive); in assay [5] (setting [6]), 99.1%; in assay [5] (setting [7]), 109%.
As for `CCc1ccc(CNC(=O)CCC(=O)N2Cc3cccc(OC)c3Oc3ncccc32)cc1`, the GFP response vs DMSO in assay [1] was 99.2% (inactive); in assay [1] (setting [6]), 98.8%; in assay [1] (setting [7]), 99.9%; in assay [3], 101% (inactive). In addition, the GFP response relative to DMSO in assay [2] was 94.4% (inactive); in assay [2] (setting [8]), 94.2%; in assay [2] (setting [9]), 95.2%. Moreover, the GFP response, % of DMSO in assay [4] was 96.7% (inactive); in assay [5] it was 102% (inactive); in assay [5] (setting [6]), 105%; in assay [5] (setting [7]), 94.4%.
Take `CCCN(Cc1nnc(-c2ccccc2Cl)o1)C(=O)c1cc([N+](=O)[O-])cc([N+](=O)[O-])c1`: the GFP response vs DMSO in assay [1] is 97.3% (inactive); in assay [1] (setting [6]), 98.4%; in assay [1] (setting [7]), 96.1%; in assay [3], 101% (inactive). In addition, the GFP response relative to DMSO was 97.7% (inactive) in assay [2], 96% in assay [2] (setting [8]) and 98.4% in assay [2] (setting [9]). Also, the GFP response, % of DMSO was 98.6% (inactive) in assay [4], 94.4% (inactive) in assay [5], 94% in assay [5] (setting [6]) and 94.9% in assay [5] (setting [7]).
Turning to `Cc1ccc(C2=NOC(=O)/C2=C\c2ccc(C)o2)cc1`, the GFP response vs DMSO in assay [1] was 101% (inactive); in assay [1] (setting [6]), 89.7%; in assay [1] (setting [7]), 90.8%; in assay [3], 110% (inactive). Also, the GFP response relative to DMSO was 230% (active) in assay [2], 134% in assay [2] (setting [8]) and 224% in assay [2] (setting [9]). In addition, the GFP response, % of DMSO is 97% (inactive) in assay [4], 87.2% (inactive) in assay [5], 87.3% in assay [5] (setting [6]) and 72.8% in assay [5] (setting [7]).
Take `CCOc1ccc(NC2=C(Cl)C(=O)N(Cc3ccccc3)C2=O)cc1`: the GFP response vs DMSO in assay [1] was 98.2% (inactive); in assay [1] (setting [6]) it was 98.3%; in assay [1] (setting [7]) it was 100%; in assay [3] it was 99.5% (inactive). The values for the GFP response relative to DMSO in assay [2], in assay [2] (setting [8]) and in assay [2] (setting [9]) were 102% (inactive), 96.5% and 102%, respectively. Moreover, the GFP response, % of DMSO in assay [4] is 95.8% (inactive); in assay [5], 96.4% (inactive); in assay [5] (setting [6]), 98.3%; in assay [5] (setting [7]) it was 94.5%.
`Cc1ccc(C(=O)NNC(=S)NC(=O)COc2ccccc2)cc1`: the GFP response vs DMSO in assay [1] is 122% (inactive); in assay [1] (setting [6]) it was 92.1%; in assay [1] (setting [7]) it was 110%; in assay [3], 153% (inactive). The GFP response relative to DMSO was 223% (active) in assay [2], 186% in assay [2] (setting [8]) and 203% in assay [2] (setting [9]). Besides, the GFP response, % of DMSO in assay [4] is 134% (inactive); in assay [5] it was 138% (inactive); in assay [5] (setting [6]) it was 139%; in assay [5] (setting [7]) it was 110%.
For `Cc1nc2c(-c3ccc(F)cc3)c(C)nn2c(N2CCOCC2)c1C`, the GFP response vs DMSO in assay [1] is 100% (inactive); in assay [1] (setting [6]), 101%; in assay [1] (setting [7]), 100%; in assay [3], 104% (inactive). Also, the results for the GFP response relative to DMSO in assay [2], in assay [2] (setting [8]) and in assay [2] (setting [9]) were 96.5% (inactive), 96.5% and 97.5%, respectively. Further, the GFP response, % of DMSO in assay [4] is 98.7% (inactive); in assay [5] it was 104% (inactive); in assay [5] (setting [6]), 104%; in assay [5] (setting [7]), 101%.
With `CC(=O)Nc1cccc(/C(C)=N/NC(=O)c2ccccc2Cl)c1`, the GFP response vs DMSO in assay [1] is 98.2% (inactive); in assay [1] (setting [6]), 97.9%; in assay [1] (setting [7]), 98.7%; in assay [3] it was 100% (inactive). Moreover, the GFP response relative to DMSO in assay [2] is 102% (inactive); in assay [2] (setting [8]) it was 102%; in assay [2] (setting [9]), 99.3%. For the same molecule, the GFP response, % of DMSO in assay [4] was 101% (inactive); in assay [5] it was 99.7% (inactive); in assay [5] (setting [6]), 101%; in assay [5] (setting [7]), 99.7%.
For the molecule `Cc1ccccc1NC(=O)CC1SC(=O)N(c2ccccc2)C1=O` (configuration not stated), the GFP response vs DMSO in assay [1] was 94.9% (inactive); in assay [1] (setting [6]) it was 97.3%; in assay [1] (setting [7]) it was 91%; in assay [3], 112% (inactive). Moreover, the figures for the GFP response relative to DMSO in assay [2], in assay [2] (setting [8]) and in assay [2] (setting [9]) were 131% (inactive), 127% and 133%, respectively. Moreover, the GFP response, % of DMSO in assay [4] is 104% (inactive); in assay [5], 104% (inactive); in assay [5] (setting [6]), 108%; in assay [5] (setting [7]), 94.9%.
Consider `CCCc1[nH]nc2c1C(c1ccc(O)cc1OCC)C(C#N)=C(N)O2` (configuration not stated), for which the GFP response vs DMSO in assay [1] is 102% (inactive); in assay [1] (setting [6]), 104%; in assay [1] (setting [7]), 100%; in assay [3], 106% (inactive). For the same molecule, the GFP response relative to DMSO in assay [2] is 92.9% (inactive); in assay [2] (setting [8]) it was 99%; in assay [2] (setting [9]), 92.3%. Also, the GFP response, % of DMSO is 101% (inactive) in assay [4], 104% (inactive) in assay [5], 105% in assay [5] (setting [6]) and 104% in assay [5] (setting [7]).
As for `Cc1ccc(-c2csc(NC(=O)c3ccno3)n2)cc1`, the GFP response vs DMSO is 99% (inactive) in assay [1], 98.4% in assay [1] (setting [6]), 96.5% in assay [1] (setting [7]) and 99% (inactive) in assay [3]. Moreover, the GFP response relative to DMSO was 103% (inactive) in assay [2], 99.1% in assay [2] (setting [8]) and 106% in assay [2] (setting [9]). Besides, the GFP response, % of DMSO was 95.1% (inactive) in assay [4], 100% (inactive) in assay [5], 99.2% in assay [5] (setting [6]) and 99.3% in assay [5] (setting [7]).
On to `C=CCN1C(=O)C2(C(C#N)=C(N)Oc3n[nH]c(CCC)c32)c2ccccc21` (configuration not stated), for which the GFP response vs DMSO is 100% (inactive) in assay [1], 99.8% in assay [1] (setting [6]), 102% in assay [1] (setting [7]) and 100% (inactive) in assay [3]. Besides, the GFP response relative to DMSO in assay [2] was 97.4% (inactive); in assay [2] (setting [8]) it was 100%; in assay [2] (setting [9]) it was 98.3%. Further, the GFP response, % of DMSO is 102% (inactive) in assay [4], 100% (inactive) in assay [5], 98.1% in assay [5] (setting [6]) and 102% in assay [5] (setting [7]).
`CC(=O)c1ccccc1NCC(=O)Nc1ccc(C)cc1`: the GFP response vs DMSO in assay [1] is 96.3% (inactive); in assay [1] (setting [6]), 95%; in assay [1] (setting [7]), 96%; in assay [3] it was 103% (inactive). Besides, the GFP response relative to DMSO in assay [2] was 99.8% (inactive); in assay [2] (setting [8]), 98.2%; in assay [2] (setting [9]), 101%. The GFP response, % of DMSO in assay [4] is 100% (inactive); in assay [5] it was 93.4% (inactive); in assay [5] (setting [6]), 95.2%; in assay [5] (setting [7]), 92.8%.
Regarding `COc1cc(/C=C2\N=C(c3ccccc3)OC2=O)ccc1OC(C)=O`, the GFP response vs DMSO was 94.9% (inactive) in assay [1], 93.5% in assay [1] (setting [6]), 96.3% in assay [1] (setting [7]) and 112% (inactive) in assay [3]. For the same molecule, the GFP response relative to DMSO in assay [2] was 101% (inactive); in assay [2] (setting [8]) it was 98.2%; in assay [2] (setting [9]), 102%. The GFP response, % of DMSO in assay [4] was 107% (inactive); in assay [5] it was 113% (inactive); in assay [5] (setting [6]) it was 111%; in assay [5] (setting [7]) it was 113%.
Turning to `Clc1ccc(C2=NNC(=NCc3ccccc3)SC2)cc1`, the GFP response vs DMSO was 95.6% (inactive) in assay [1], 94.6% in assay [1] (setting [6]), 86.8% in assay [1] (setting [7]) and 98.3% (inactive) in assay [3]. In addition, the GFP response relative to DMSO is 97.9% (inactive) in assay [2], 97.6% in assay [2] (setting [8]) and 98.3% in assay [2] (setting [9]). The GFP response, % of DMSO in assay [4] was 93.9% (inactive); in assay [5], 99.7% (inactive); in assay [5] (setting [6]), 101%; in assay [5] (setting [7]), 98.5%.
